Source: PubChem BioAssay
MC4R antag cAMP: blocks human MC4R cAMP signaling; MC4R-expressing cells, MTII-stimulated cAMP, LANCE TR-FRET; 360,000 compounds, 0.48% hits; AID 540295; inhibition, % at 6.5 µM;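 active = inhibition above its plate's cutoff, the mean of tested wells on that plate plus 3 SD, cut at about 29% in these data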;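 note: 0% = Melanotan II alone and 100% = Melanotan II plus saturating MCL0020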
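Assay system: U2OS-MC4R stable cell line; Also added: Melanotan II; Technique: Eu-cAMP/anti-cAMP TR-FRET, emission 671 nm; Times: 30-min compound, 1-h challenge, 1-h detection, room temperature.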
MC4R ag barr: agonists of human melanocortin 4 receptor (MC4R) beta-arrestin. P32245. U2OS MC4R beta-arrestin complementation, luminescence; percent of melanotan II response, DMSO zero. activation, % at 8.9 µM. 360,000 compounds, 0.98% hits. AID 540308;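 active = activation above a per-plate cutoff, the mean activation of sample wells on that plate plus 3 SD, cut at about 8% in these data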
TLR4-MyD88 BLA: blocks binding of human TLR4 to MyD88; O00206+Q99836; HeLa CL3-4 TLR4/MyD88 BLA complementation, FRET ratio; inhibition, % at 8.4 µM; 200,000 compounds, 0.18% hits; AID 861; in the data active = inhibition above about 25%;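 note: 0% = vehicle and 100% = reference inhibitor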
Target sequence (O00206 whole entry, looked up): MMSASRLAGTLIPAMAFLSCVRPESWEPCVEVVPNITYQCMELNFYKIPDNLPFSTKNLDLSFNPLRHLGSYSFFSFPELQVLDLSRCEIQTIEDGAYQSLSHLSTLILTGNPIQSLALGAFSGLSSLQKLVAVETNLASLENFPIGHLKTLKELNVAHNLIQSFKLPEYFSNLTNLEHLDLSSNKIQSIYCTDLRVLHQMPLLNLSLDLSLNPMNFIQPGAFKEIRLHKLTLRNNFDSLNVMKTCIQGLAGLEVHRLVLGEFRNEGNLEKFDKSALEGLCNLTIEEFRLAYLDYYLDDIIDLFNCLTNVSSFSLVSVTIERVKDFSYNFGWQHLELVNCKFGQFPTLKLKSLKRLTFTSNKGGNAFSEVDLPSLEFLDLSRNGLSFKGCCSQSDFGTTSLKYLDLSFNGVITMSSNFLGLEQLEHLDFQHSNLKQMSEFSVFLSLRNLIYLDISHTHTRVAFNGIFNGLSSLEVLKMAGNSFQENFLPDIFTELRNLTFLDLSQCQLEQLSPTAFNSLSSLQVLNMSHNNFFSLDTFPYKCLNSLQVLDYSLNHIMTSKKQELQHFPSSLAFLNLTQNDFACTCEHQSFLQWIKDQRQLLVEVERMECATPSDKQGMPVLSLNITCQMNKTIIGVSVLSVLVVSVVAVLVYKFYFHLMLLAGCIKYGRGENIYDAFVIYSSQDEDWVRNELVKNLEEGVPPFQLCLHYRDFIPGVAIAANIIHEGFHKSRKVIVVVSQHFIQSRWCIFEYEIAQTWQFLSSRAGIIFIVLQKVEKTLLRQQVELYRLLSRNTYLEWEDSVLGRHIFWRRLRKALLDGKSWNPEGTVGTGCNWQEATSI
Target sequence (Q99836 whole entry, looked up): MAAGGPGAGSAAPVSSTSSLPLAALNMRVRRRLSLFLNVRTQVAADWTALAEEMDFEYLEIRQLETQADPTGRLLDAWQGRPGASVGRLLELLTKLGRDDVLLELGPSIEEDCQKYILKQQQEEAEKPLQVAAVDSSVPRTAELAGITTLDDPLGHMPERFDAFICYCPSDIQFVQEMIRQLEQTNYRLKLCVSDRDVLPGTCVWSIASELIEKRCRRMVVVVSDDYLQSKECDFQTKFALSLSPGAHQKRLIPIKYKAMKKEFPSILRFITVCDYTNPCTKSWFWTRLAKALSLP
NOD2 RIPK2 PPI: NOD2-RIPK2 protein interaction inhibition; 360,000 compounds, 0.38% hits; CHO BLA complementation NOD2-RIPK2, CCF4 ratio; inhibition, % at 4.98 µM; in the data active = inhibition above about 21%;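 note: 0% = vehicle only and 100% = reference blocker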
TLR9-MyD88 block: TLR9-MyD88 interaction inhibition; AID 504734; CHO BLA complementation TLR9-MyD88, CCF4 FRET ratio; inhibition, % at 4.98 µM; 340,000 compounds, 0.21% hits;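 active = inhibition above the mean over all tested compounds plus 3 SD, cut at about 21% in these data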;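 note: 0% = DMSO only wells and 100% = clavulanate BLA inhibitor control wells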
MC4R barr ag: human MC4R beta-arrestin agonism confirmation. shares compounds with MC4R ag barr. U2OS MC4R beta-arrestin recruitment, luminescence; scaled DMSO 0%, Melanotan II 100%. activation, % at 8.9 µM. 2,400 compounds, 31% hits. AID 602192;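 active = mean activation across replicates above the hit cutoff set in the earlier primary screen, cut at about 8% in these data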
MOR DOR agonist: activates mu-delta opioid heterodimer, MC4R agonist counter-screen | U2OS PathHunter beta-arrestin, beta-gal luminescence; percent of deltorphin B response, DMSO zero | shares compounds with MC4R ag barr | activation, % at 9.2 µM | AID 602194 | 2,400 compounds, 5.8% hits;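 active = mean activation across replicates exceeds the hit threshold derived in the earlier primary screen, cut at about 18% in these data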;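 note: 100% = deltorphin B at 0.9 µM final and 0% = DMSO alone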
Active calls of the source: *; . = no result shown. Sampled rows, rich in hits. Any-hit rate of the full collection: about 1.8%.

SMILES | MC4R antag cAMP | MC4R ag barr | TLR4-MyD88 BLA | NOD2 RIPK2 PPI | TLR9-MyD88 block | MC4R barr ag | MOR DOR agonist
Nc1c(C(=O)N/N=C/c2ccc(Cl)cc2)cnn1-c1ccccc1 | 8.7 | 4.1 | . | -2.3 | 1.7 | . | .
COCCCn1c(=O)/c(=C\c2ccc(OC(F)F)c(OC)c2)s/c1=C(/C#N)C(N)=O | -4.1 | 11.9* | . | -3.0 | 5.9 | 5.9 | 14.9
CCOc1cc(N2CCOCC2)c(OCC)cc1NC(=O)COC(=O)CCOc1ccc(C(C)(C)C)cc1 | 0.8 | -2.5 | . | -3.0 | -4.8 | . | .
CCN(c1ccc(OC)cc1)S(=O)(=O)c1nnc(NC(=O)C2CCCCC2)s1 | 4.0 | 11.6* | . | 1.9 | -0.1 | 1.1 | 7.2
COc1ccc(Nc2nc(NCc3cccs3)nc3ccsc23)cc1OC | -2.9 | -0.8 | . | 3.2 | . | . | .
CC(C)C(=O)Nc1cc(C(F)(F)F)ccc1-n1ccnc1 | 2.5 | -1.6 | 0.5 | 4.7 | -9.9 | . | .
CS/C(=C/[N+](=O)[O-])Nc1cccc2c1C(C)CC2(C)C (centres undefined) | 2.6 | -1.4 | -2.0 | 5.9 | 4.1 | . | .
Cc1cc(/C=C(\C#N)C(=O)OCC(=O)NC(=O)NC(C)(C)C)c(C)n1CCC(C)C | -0.1 | -0.8 | 4.3 | -4.6 | -3.5 | . | .
CC(OC(=O)CC1CCCCC1)C(=O)Nc1cccc(C#N)c1 (centres undefined) | -1.2 | 3.5 | . | 12.6 | -5.0 | . | .
CCN(c1ccc(Cl)cc1)S(=O)(=O)c1nnc(NC(=O)C(C)C)s1 | -3.6 | 10.1* | . | 0.0 | -0.7 | 0.8 | 6.1
O=C1OCCN1C(=O)[C@H]1[C@H](c2ccc(Cl)cc2)C(c2cccc(Cl)c2)=NN1c1ccccc1 | 9.7 | 2.3 | 2.0 | 14.8 | 13.0 | . | .
CCCCCCn1c(C)nc2c(c1=O)c1nc3ccccc3nc1n2/N=C/c1ccco1 | -1.1 | 24.8* | -9.0 | 1.5 | 7.5 | 0.1 | 2.1
CC(C)C[C@@H](CN)NC(=O)c1nc[nH]c1C(=O)N[C@@H](CC(C)C)C(=O)CNC[C@H](C)NC(=O)c1nc[nH]c1C(=O)N[C@@H](CC(=O)O)C(=O)O | 5.4 | -0.8 | . | -5.9 | -3.1 | . | .
CCOC(=O)Cc1ccc(Nc2nc(NCc3cccs3)nc3ccsc23)cc1 | -2.6 | 15.4* | . | -21.9 | . | -4.5 | 5.2
O=C(Nc1ccc(-c2nc3ccccc3[nH]2)cc1)c1ccccc1NS(=O)(=O)c1ccc(F)cc1 | 25.0 | 14.7* | -9.5 | -3.0 | 5.9 | 5.8 | 2.0
Cc1ccc(-c2csc(N(C)C(=O)c3c(C)nn(-c4ccccc4)c3Cl)n2)cc1 | 0.9 | 15.7* | -11.3 | -2.5 | 2.5 | 7.7 | 3.2
CC(C)(C)OC(=O)N[C@@H](Cc1ccccc1)c1nnc(SCC(=O)c2ccc(Cl)cc2)o1 | -0.6 | 34.9* | -3.0 | -3.0 | -0.1 | 1.6 | 3.0
Cc1cccc2cc3c(NC(=O)c4ccccn4)nn(C)c3nc12 | -3.2 | 12.7* | 2.9 | -2.6 | 0.7 | 1.6 | 4.3
CC(=O)Nc1cc(-c2ccc(F)cc2)cn2c(-c3ccc(F)c(Cl)c3)cnc12 | 16.9 | 19.3* | . | -2.3 | . | 17.6* | 4.6
CCOC(=O)c1[nH]c(C)c(C(=O)OCCOc2cccc(C)c2)c1C | -0.6 | 12.3* | -7.2 | -13.8 | 4.4 | 8.5* | 5.7
COc1ccc(N2CC(O)=C(c3nc(-c4ccccc4)cs3)C2=N)cc1 | 8.3 | 19.1* | . | -9.6 | 2.1 | 7.5 | 3.6
O=c1c2ccccc2sn1-c1ccc(S(=O)(=O)N2CCCCC2)cc1 | -2.2 | -1.4 | 7.0 | 1.4 | 1.2 | . | .
CCOc1ccc(CNC(=O)Cn2c(=O)c3cccn3c3ccccc32)cc1 | 4.7 | 21.5* | . | -6.1 | 7.4 | 2.4 | 2.6
O=C(Nc1ccc(Br)cc1F)c1ccncc1 | 9.1 | -1.5 | -2.9 | -9.1 | -5.4 | . | .
CC(=O)c1cc2c(cc1NC(=O)c1ccc(C)cc1)OCCO2 | 1.2 | 9.6* | . | -14.2 | 8.5 | 2.0 | 1.2
SMILES | MC4R antag cAMP | MC4R ag barr | TLR4-MyD88 BLA | NOD2 RIPK2 PPI | TLR9-MyD88 block | MC4R barr ag | MOR DOR agonist
N#C/C(=C/c1ccco1)c1nc2ccccc2s1 | -6.3 | 9.6* | -2.3 | -3.2 | 9.6 | -2.7 | 3.9
O=C(N/N=C/c1cccc(OC(=O)c2ccco2)c1)c1ccc(F)cc1 | 2.3 | -3.8 | -2.2 | -0.9 | -0.1 | . | .
NC(Cc1ccc(C(F)(F)F)cc1)c1csc(Nc2ccc(C(=O)c3ccccc3)cc2)n1 (centres undefined) | 6.8 | 12.7* | . | 9.5 | . | 14.3* | 14.3
CC1CC(C)CN(C(=O)c2ccc(S(=O)(=O)N3CC(C)CC(C)C3)cc2)C1 (centres undefined) | 7.8 | 0.0 | . | 6.0 | 7.6 | . | .
CCC(=O)N1N=C(c2cccs2)CC1c1ccc(C)cc1 (centres undefined) | 0.8 | -0.2 | . | 3.0 | -2.7 | . | .
Cc1cc(C)n(-c2nc3ccccc3nc2Nc2ccc3[nH]c(=O)[nH]c3c2)n1 | 2.9 | 19.0* | -9.7 | 5.4 | -0.4 | 9.6* | 1.8
Cc1ccc(CNC(=O)c2ccc(COc3ccccc3)cc2)cc1 | -1.3 | 13.2* | -1.2 | -2.1 | 4.3 | -1.0 | 3.9
O/N=C(\CN1CCCCC1)c1ccccc1 | -3.9 | -1.5 | . | -10.7 | -5.0 | . | .
COc1ccc(N2CCN(c3cc(C)c4ccccc4n3)CC2)cc1 | -1.9 | 16.1* | 4.4 | 0.2 | -1.0 | 0.3 | 3.8
Cc1ccc(C2CC(c3cccs3)=NN2C(=O)CCl)cc1 (centres undefined) | 20.8 | 10.4* | . | 0.2 | 9.1 | 3.6 | 26.9*
O=C(CSc1nc2ccc(NC(=O)CSc3nnnn3Cc3ccccc3)cc2s1)Nc1ccccc1 | 4.3 | 11.5* | 4.5 | -0.8 | 0.6 | 5.5 | 5.2
Cc1ccc(NC(=O)c2cc(N3C(=O)CCC3=O)ccc2N2CCOCC2)cc1 | 25.1 | -1.0 | -4.4 | 3.9 | -2.6 | . | .
O=C(COC(=O)c1cccc(S(=O)(=O)N2CCOCC2)c1)NCCc1ccccc1 | 3.7 | -1.9 | . | -7.2 | -0.1 | . | .
COc1ccc(OC)c(-c2cc(C(=O)Nc3cc(C)on3)no2)c1 | -13.9 | 16.6* | -7.5 | -10.1 | 3.1 | 10.1* | 9.7
Cc1ccc(OCc2ccc(C(=O)Nc3nccs3)o2)cc1 | -5.4 | 15.1* | -7.8 | -7.4 | -9.3 | 2.5 | 2.8
O=C(Nc1nccs1)c1ccc(N2CCOCC2)c([N+](=O)[O-])c1 | 1.3 | -4.7 | . | -13.2 | -0.6 | . | .
Cn1cnnc1SCC(=O)Nc1ccc2nc(SCc3cccc4ccccc34)sc2c1 | 10.4 | 9.6* | -7.3 | -2.9 | -2.9 | 2.7 | 3.3
COc1ccc(OC)c(-c2csc(NC(=O)CSCc3c(C)noc3C)n2)c1 | -1.0 | 0.3 | . | -10.7 | -13.5 | . | .
NC(CCc1ccccc1)c1csc(Nc2ccc(C(=O)c3ccccc3)cc2)n1 (centres undefined) | 12.7 | 13.1* | . | 0.7 | . | 20.1* | 8.5
